Results: ChEMBL document CHEMBL3627671, “Novel derivatives of nitro-substituted salicylic acids: Synthesis, antimicrobial activity and cytotoxicity” (Bioorg Med Chem, 2015)
Converted amounts (≈) assume the structure as drawn.

How the values were obtained:
Mycobacterium kansasii [1] = test: Antimycobacterial activity against Mycobacterium kansasii 6509/96 after 7 days; assay type: functional; details: 6509/96, 168 h
Method in brief: (§1)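 Šula's semisynthetic medium micromethod at 37 °C, read after 7, 14 and 21 days. The 1.0 McFarland suspension was diluted 10^-4. MIC determined. 6509/96 is a clinical isolate.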

HepG2 = test: Cytotoxicity against human HepG2 cells after 24 hrs […]; assay type: cell-based; details: HepG2, 24 h
[2] = tested on: Mycobacterium tuberculosis; test: Antimycobacterial activity against Mycobacterium tuberculosis H37Rv 331/88 after 21 days; assay type: functional; details: H37Rv 331/88, 504 h
Mycobacterium kansasii [3] = test: Antimycobacterial activity against Mycobacterium kansasii 6509/96 after 21 days; assay type: functional; details: 6509/96, 504 h; method in brief: as §1
[4] = tested on: Mycobacterium tuberculosis; test: Antimycobacterial activity against Mycobacterium tuberculosis H37Rv 331/88 after 14 days; assay type: functional; details: H37Rv 331/88, 336 h
Mycobacterium avium [5] = test: Antimycobacterial activity against Mycobacterium avium 330/80 after 14 days; assay type: functional; details: 330/80, 336 h
Mycobacterium kansasii [6] = test: Antimycobacterial activity against Mycobacterium kansasii 235/80 after 7 days; assay type: functional; details: 235/80, 168 h; method in brief: as §1
Mycobacterium kansasii [7] = test: Antimycobacterial activity against Mycobacterium kansasii 235/80 after 14 days; assay type: functional; details: 235/80, 336 h; method in brief: as §1
Mycobacterium avium [8] = test: Antimycobacterial activity against Mycobacterium avium 330/80 after 21 days; assay type: functional; details: 330/80, 504 h
[9] = Selectivity index, ratio of CI50 for human HepG2 cells to MIC100 for Mycobacterium tuberculosis H37Rv 331/88
Mycobacterium kansasii [10] = test: Antimycobacterial activity against Mycobacterium kansasii 235/80 after 21 days; assay type: functional; details: 235/80, 504 h; method in brief: as §1
Mycobacterium kansasii [11] = test: Antimycobacterial activity against Mycobacterium kansasii 6509/96 after 14 days; assay type: functional; details: 6509/96, 336 h; method in brief: as §1

Row | Compound | MIC (Mycobacterium kansasii [1]) | IC50 (HepG2) | MIC [2] | MIC (Mycobacterium kansasii [3]) | MIC [4] | MIC (Mycobacterium avium [5]) | MIC (Mycobacterium kansasii [6]) | MIC (Mycobacterium kansasii [7]) | MIC (Mycobacterium avium [8]) | Selectivity Index [9] | MIC (Mycobacterium kansasii [10]) | MIC (Mycobacterium kansasii [11])
1 | O=C(Nc1ccc(Cl)c(Cl)c1)c1cccc([N+](=O)[O-])c1O | 62.5 µM (≈ 20.4 µg/mL) | 5.9 µM | 32 µM (≈ 10.5 µg/mL) | 62.5 µM (≈ 20.4 µg/mL) | 16 µM (≈ 5.23 µg/mL) | 250 µM (≈ 81.8 µg/mL) | 32 µM (≈ 10.5 µg/mL) | 62.5 µM (≈ 20.4 µg/mL) | 250 µM (≈ 81.8 µg/mL) | 0.184 | 62.5 µM (≈ 20.4 µg/mL) | 62.5 µM (≈ 20.4 µg/mL)
2 | O=C(Nc1cccc(C(F)(F)F)c1)c1cccc([N+](=O)[O-])c1O | 125 µM (≈ 40.8 µg/mL) | 8.9 µM | 32 µM (≈ 10.4 µg/mL) | 250 µM (≈ 81.6 µg/mL) | 32 µM (≈ 10.4 µg/mL) | 500 µM (≈ 163 µg/mL) | 32 µM (≈ 10.4 µg/mL) | 62.5 µM (≈ 20.4 µg/mL) | 500 µM (≈ 163 µg/mL) | 0.278 | 62.5 µM (≈ 20.4 µg/mL) | 250 µM (≈ 81.6 µg/mL)
